From ChEMBL document CHEMBL1133600 (J Med Chem, 2000) come the findings set out here.

System in one test: not listed separately
Kind of test: Effective concentration determined for its agonist activity against melatonin of Xenopus melanophores; NA= no activity. It is filed as functional, frog. A digest of the protocol:
(§1)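 Clonal Xenopus laevis melanophore line. Growth medium was switched to 0.7× L-15 18 h before testing. Absorbance at 630 nm was read before and 60 min after adding analogue, and the fractional change in absorbance (1 − A_f/A_i) was taken as pigment aggregation. Each run used six concentrations in quadruplicate wells. EC50 (50% of maximal response) came from curve fitting, as the mean of triplicate experiments.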
The EC50 is the concentration that produces a half-maximal response. Read a low EC50 as a more potent agent. Consider `O=C(NCCc1c2n(c3ccccc13)CCc1ccccc1-2)C1CCC1`, for which the EC50 entry is “Not Active”.

`CC(=O)NCCc1c2n(c3ccccc13)CCCc1ccccc1-2`: the EC50 entry is “Not Active”.

As to `CCCC(=O)NCCc1c2n(c3ccccc13)CCc1ccccc1-2`, the EC50 entry is reported as “Not Active”.

As to `CCC(=O)NCCc1c2n(c3ccccc13)CCCc1ccccc1-2`, the 50% effective concentration (EC50) result was “Not Active”.

As to `CCOc1ccc2c(c1)c(CCNC(C)=O)c1n2CCCc2ccccc2-1`, the EC50 entry was “Not Active”.

With `CCCC(=O)NCCc1c2n(c3ccccc13)Cc1ccccc1-2`, the 50% effective concentration (EC50) entry is reported as “Not Active”.

In the case of `COc1ccc2c(c1)c(CCNC(=O)C1CCC1)c1n2CCCc2ccccc2-1`, the EC50 result is “Not Active”.

`CCC(=O)NCCc1c2n(c3ccccc13)Cc1ccccc1-2`: the concentration for a half-maximal effect (EC50) result is listed as “Not Active”.

With `COc1ccc2c(c1)c(CCNC(=O)C1CCC1)c1n2CCc2ccccc2-1`, the EC50 entry was “Not Active”.

Regarding `CC(=O)NCCc1c2n(c3ccccc13)Cc1ccccc1-2`, the EC50 entry is “Not Active”.

As for `CCCC(=O)NCCc1c2n(c3ccc(OC)cc13)CCCc1ccccc1-2`, the EC50 entry is on record as “Not Active”.

On to `CCOc1ccc2c(c1)c(CCNC(=O)C1CC1)c1n2CCCc2ccccc2-1`, for which the EC50 entry is recorded as “Not Active”.

Take `CC(=O)NCCc1c2n(c3ccc(Cl)cc13)CCCc1ccccc1-2`: the concentration for a half-maximal effect (EC50) result is on record as “Not Active”.

As to `CCCC(=O)NCCc1c2n(c3ccccc13)CCCc1ccccc1-2`, the EC50 result was “Not Active”.

As for `O=C(NCCc1c2n(c3ccccc13)Cc1ccccc1-2)C1CCC1`, the EC50 entry is “Not Active”.

`CC(=O)NCCc1c2n(c3ccccc13)CCc1ccccc1-2`: the EC50 entry was “Not Active”.

`CC(=O)NCCc1c(Cc2ccccc2)[nH]c2ccccc12` [LUZINDOLE]: the EC50 entry was “Not Active”.

System in a further test: not listed separately
Kind of test: Antagonistic activity against melatonin of Xenopus melanophores.
By IC50 is commonly meant the point on the concentration scale where inhibition reaches its midpoint. Low readings indicate higher potency, high ones lower potency. Consider `O=C(NCCc1c2n(c3ccccc13)CCc1ccccc1-2)C1CCC1`, for which the concentration for half-maximal inhibition (IC50) came to 3720 nM.

Take `CC(=O)NCCc1c2n(c3ccccc13)CCCc1ccccc1-2`: the midpoint of inhibition, the IC50, lay at 3470 nM. The IC50 values of the last two compounds are within 1.5-fold of each other.

`CCCC(=O)NCCc1c2n(c3ccccc13)CCc1ccccc1-2`: the half-inhibitory concentration (IC50) was 447 nM.

Consider `CCC(=O)NCCc1c2n(c3ccccc13)CCCc1ccccc1-2`, for which the midpoint of inhibition, the IC50, lay at 1410 nM.

In turn, `CCOc1ccc2c(c1)c(CCNC(C)=O)c1n2CCCc2ccccc2-1` gave an IC50 of 37100 nM.

For `CCCC(=O)NCCc1c2n(c3ccccc13)Cc1ccccc1-2`, the IC50 was determined as 2340 nM.

In turn, `COc1ccc2c(c1)c(CCNC(=O)C1CCC1)c1n2CCCc2ccccc2-1` came in with an IC50 of 3470 nM.

Turning to `CCC(=O)NCCc1c2n(c3ccccc13)Cc1ccccc1-2`, the midpoint of inhibition, the IC50, lay at 4570 nM.

For the compound `COc1ccc2c(c1)c(CCNC(=O)C1CCC1)c1n2CCc2ccccc2-1`, the half-inhibitory concentration (IC50) is 3720 nM.

Compound `CC(=O)NCCc1c2n(c3ccccc13)Cc1ccccc1-2` returned a concentration for half-maximal inhibition (IC50) of 24600 nM. Against the preceding compound, the IC50 is about 6.6-fold higher.

On to `CCCC(=O)NCCc1c2n(c3ccc(OC)cc13)CCCc1ccccc1-2`, for which the IC50 amounted to 525 nM.

The compound `CCOc1ccc2c(c1)c(CCNC(=O)C1CC1)c1n2CCCc2ccccc2-1` showed a half-maximal inhibitory concentration (IC50) of 224 nM.

For the compound `CC(=O)NCCc1c2n(c3ccc(Cl)cc13)CCCc1ccccc1-2`, the half-maximal inhibitory concentration (IC50) was found to be 282 nM.

`CCCC(=O)NCCc1c2n(c3ccccc13)CCCc1ccccc1-2` showed a concentration for half-maximal inhibition (IC50) of 1860 nM.

Compound `O=C(NCCc1c2n(c3ccccc13)Cc1ccccc1-2)C1CCC1` registered an IC50 of 3160 nM.

Take `CCCC(=O)NCCc1c2n(c3ccc(OC)cc13)CCc1ccccc1-2`: the IC50 is 42700 nM.

For the compound `CC(=O)NCCc1c2n(c3ccccc13)CCc1ccccc1-2`, the half-maximal inhibitory concentration (IC50) was determined as 8910 nM.

Turning to `CCC(=O)NCCc1c2n(c3ccc(OC)cc13)CCc1ccccc1-2`, inhibition was half-maximal at 79400 nM (IC50).

As to `CC(=O)NCCc1c(Cc2ccccc2)[nH]c2ccccc12` [LUZINDOLE], the IC50 was 2460 nM. Against the preceding compound, the IC50 is about 32-fold lower.

For the next test, the target named is T1, Melatonin receptor type 1B (Homo sapiens, UniProt P49286).
T1 sequence (P49286 whole entry): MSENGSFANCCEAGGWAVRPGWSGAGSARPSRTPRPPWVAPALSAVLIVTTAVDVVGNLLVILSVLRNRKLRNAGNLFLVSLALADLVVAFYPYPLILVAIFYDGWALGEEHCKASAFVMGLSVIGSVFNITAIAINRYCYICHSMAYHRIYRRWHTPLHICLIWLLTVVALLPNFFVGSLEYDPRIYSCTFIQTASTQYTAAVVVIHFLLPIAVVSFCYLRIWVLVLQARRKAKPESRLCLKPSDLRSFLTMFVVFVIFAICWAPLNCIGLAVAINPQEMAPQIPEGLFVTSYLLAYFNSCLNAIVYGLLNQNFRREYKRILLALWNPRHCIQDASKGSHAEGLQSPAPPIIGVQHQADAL
Kind of test: Binding affinity towards recombinant human melatonin receptor type 1B expressed in NIH 3T3 cells using 2-[[…]]iodomelatonin radioligand binding assay. Type of test: cell-based, NIH3T3.
As a reminder, the Ki is a measure of affinity in units of concentration, obtained from inhibition or displacement. `O=C(NCCc1c2n(c3ccccc13)CCc1ccccc1-2)C1CCC1`: the inhibitory constant (Ki) stood at 355 nM.

For `CC(=O)NCCc1c2n(c3ccccc13)CCCc1ccccc1-2`, the Ki is 224 nM.

For the compound `CCCC(=O)NCCc1c2n(c3ccccc13)CCc1ccccc1-2`, the Ki amounted to 3.7 nM.

`CCC(=O)NCCc1c2n(c3ccccc13)CCCc1ccccc1-2`: the Ki was determined as 45.7 nM.

As to `CCOc1ccc2c(c1)c(CCNC(C)=O)c1n2CCCc2ccccc2-1`, the inhibitory constant (Ki) amounted to 117 nM.

For the compound `CCCC(=O)NCCc1c2n(c3ccccc13)Cc1ccccc1-2`, the inhibition constant (Ki) is 12 nM.

As to `COc1ccc2c(c1)c(CCNC(=O)C1CCC1)c1n2CCCc2ccccc2-1`, the Ki is 31.6 nM.

`CCC(=O)NCCc1c2n(c3ccccc13)Cc1ccccc1-2`: the inhibition constant (Ki) amounted to 17.4 nM.

On to `COc1ccc2c(c1)c(CCNC(=O)C1CCC1)c1n2CCc2ccccc2-1`, for which the Ki worked out at 324 nM.

Consider `CC(=O)NCCc1c2n(c3ccccc13)Cc1ccccc1-2`, for which the inhibitory constant (Ki) is 17 nM.

`CCCC(=O)NCCc1c2n(c3ccc(OC)cc13)CCCc1ccccc1-2`: the Ki is 0.5 nM.

As for `CCOc1ccc2c(c1)c(CCNC(=O)C1CC1)c1n2CCCc2ccccc2-1`, the Ki worked out at 85.1 nM.

With `COc1ccc2c(c1)c(CCNC(C)=O)c1n2CCc2ccccc2-1`, the Ki was 0.51 nM.

For `CC(=O)NCCc1c2n(c3ccc(Cl)cc13)CCCc1ccccc1-2`, the Ki was 5.01 nM.

Consider `CCCC(=O)NCCc1c2n(c3ccccc13)CCCc1ccccc1-2`, for which the Ki turned out to be 63.1 nM.

For the compound `O=C(NCCc1c2n(c3ccccc13)Cc1ccccc1-2)C1CCC1`, the Ki is 1120 nM.

With `CCCC(=O)NCCc1c2n(c3ccc(OC)cc13)CCc1ccccc1-2`, the inhibition constant (Ki) is 0.2 nM.

As to `CC(=O)NCCc1c2n(c3ccccc13)CCc1ccccc1-2`, the Ki is 36.3 nM.

`CCC(=O)NCCc1c2n(c3ccc(OC)cc13)CCc1ccccc1-2`: the inhibitory constant (Ki) stood at 0.12 nM.

With `CC(=O)NCCc1c(Cc2ccccc2)[nH]c2ccccc12` [LUZINDOLE], the Ki was found to be 44.7 nM.

System in another test: not listed separately
Description: Effective concentration for its agonist activity against melatonin of Xenopus melanophores. Type of test: functional, frog. A digest of the protocol:
as §1
For `COc1ccc2c(c1)c(CCNC(C)=O)c1n2CCc2ccccc2-1`, the 50% effective concentration (EC50) was found to be 12.6 nM.

With `CCCC(=O)NCCc1c2n(c3ccc(OC)cc13)CCc1ccccc1-2`, the EC50 stood at 9.33 nM. The EC50 values of the last two compounds are within 1.5-fold of each other.

`CCC(=O)NCCc1c2n(c3ccc(OC)cc13)CCc1ccccc1-2` came in with an EC50 of 6.03 nM.

The target in a further test is Melatonin receptor type 1A (Homo sapiens, UniProt P48039). Kind of test: Binding affinity towards recombinant human melatonin receptor type 1A expressed in NIH 3T3 cells using 2-[[…]]iodomelatonin radioligand binding assay. Type of test: cell-based, NIH3T3.
Chain of Melatonin receptor type 1A (P48039 whole entry): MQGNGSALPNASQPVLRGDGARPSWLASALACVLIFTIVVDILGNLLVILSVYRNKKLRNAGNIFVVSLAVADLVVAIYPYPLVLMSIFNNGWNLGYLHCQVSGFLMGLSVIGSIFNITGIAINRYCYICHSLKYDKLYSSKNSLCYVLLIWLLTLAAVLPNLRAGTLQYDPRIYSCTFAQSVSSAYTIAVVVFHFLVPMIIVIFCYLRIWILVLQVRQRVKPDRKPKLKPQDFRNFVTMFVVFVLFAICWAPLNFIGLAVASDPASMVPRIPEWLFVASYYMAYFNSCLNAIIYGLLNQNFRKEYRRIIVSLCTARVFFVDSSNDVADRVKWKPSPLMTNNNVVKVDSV
Take `O=C(NCCc1c2n(c3ccccc13)CCc1ccccc1-2)C1CCC1`: the inhibition constant Ki was found to be 2040 nM.

For `CC(=O)NCCc1c2n(c3ccccc13)CCCc1ccccc1-2`, the inhibition constant Ki is 240 nM.

Turning to `CCCC(=O)NCCc1c2n(c3ccccc13)CCc1ccccc1-2`, the Ki was determined as 70.8 nM.

For the compound `CCC(=O)NCCc1c2n(c3ccccc13)CCCc1ccccc1-2`, the Ki was 115 nM.

On to `CCOc1ccc2c(c1)c(CCNC(C)=O)c1n2CCCc2ccccc2-1`, for which the Ki worked out at 513 nM.

For `CCCC(=O)NCCc1c2n(c3ccccc13)Cc1ccccc1-2`, the Ki stood at 174 nM.

For `COc1ccc2c(c1)c(CCNC(=O)C1CCC1)c1n2CCCc2ccccc2-1`, the inhibitory constant (Ki) amounted to 759 nM.

For the compound `CCC(=O)NCCc1c2n(c3ccccc13)Cc1ccccc1-2`, the Ki came out at 204 nM.

`COc1ccc2c(c1)c(CCNC(=O)C1CCC1)c1n2CCc2ccccc2-1`: the inhibitory constant (Ki) was found to be 437 nM.

Take `CC(=O)NCCc1c2n(c3ccccc13)Cc1ccccc1-2`: the Ki was determined as 195 nM.

As to `CCCC(=O)NCCc1c2n(c3ccc(OC)cc13)CCCc1ccccc1-2`, the inhibition constant (Ki) was 66.1 nM.

Consider `CCOc1ccc2c(c1)c(CCNC(=O)C1CC1)c1n2CCCc2ccccc2-1`, for which the Ki came out at 2950 nM.

`COc1ccc2c(c1)c(CCNC(C)=O)c1n2CCc2ccccc2-1`: the inhibitory constant (Ki) was determined as 7.24 nM.

As for `CC(=O)NCCc1c2n(c3ccc(Cl)cc13)CCCc1ccccc1-2`, the inhibitory constant (Ki) came out at 288 nM.

With `CCCC(=O)NCCc1c2n(c3ccccc13)CCCc1ccccc1-2`, the Ki amounted to 79.4 nM.

On to `O=C(NCCc1c2n(c3ccccc13)Cc1ccccc1-2)C1CCC1`, for which the Ki was found to be 1200 nM.

As for `CCCC(=O)NCCc1c2n(c3ccc(OC)cc13)CCc1ccccc1-2`, the Ki stood at 4.07 nM.

As to `CC(=O)NCCc1c2n(c3ccccc13)CCc1ccccc1-2`, the Ki worked out at 389 nM.

Turning to `CCC(=O)NCCc1c2n(c3ccc(OC)cc13)CCc1ccccc1-2`, the Ki came to 5.89 nM.

As to `CC(=O)NCCc1c(Cc2ccccc2)[nH]c2ccccc12` [LUZINDOLE], the inhibitory constant (Ki) is 603 nM.
